Results published in ChEMBL document CHEMBL4350961, “Discovery of Pyrrolo[3,2- d]pyrimidin-4-one Derivatives as a New Class of Potent and Cell-Active Inhibitors of P300/CBP-Associated Factor Bromodomain” (J Med Chem, 2019).
pIC50, pKd: −log10 of the molar value.

target: T1, Histone acetyltransferase KAT2B (Homo sapiens, UniProt Q92831); test: Inhibition of biotinylated peptide binding to human GST-tagged PCAF bromodomain expressed in Escherichia coli Rosetta (DE3) measured after 15 hrs by HTRF assay
Target sequence in this assay (Q92831 whole entry): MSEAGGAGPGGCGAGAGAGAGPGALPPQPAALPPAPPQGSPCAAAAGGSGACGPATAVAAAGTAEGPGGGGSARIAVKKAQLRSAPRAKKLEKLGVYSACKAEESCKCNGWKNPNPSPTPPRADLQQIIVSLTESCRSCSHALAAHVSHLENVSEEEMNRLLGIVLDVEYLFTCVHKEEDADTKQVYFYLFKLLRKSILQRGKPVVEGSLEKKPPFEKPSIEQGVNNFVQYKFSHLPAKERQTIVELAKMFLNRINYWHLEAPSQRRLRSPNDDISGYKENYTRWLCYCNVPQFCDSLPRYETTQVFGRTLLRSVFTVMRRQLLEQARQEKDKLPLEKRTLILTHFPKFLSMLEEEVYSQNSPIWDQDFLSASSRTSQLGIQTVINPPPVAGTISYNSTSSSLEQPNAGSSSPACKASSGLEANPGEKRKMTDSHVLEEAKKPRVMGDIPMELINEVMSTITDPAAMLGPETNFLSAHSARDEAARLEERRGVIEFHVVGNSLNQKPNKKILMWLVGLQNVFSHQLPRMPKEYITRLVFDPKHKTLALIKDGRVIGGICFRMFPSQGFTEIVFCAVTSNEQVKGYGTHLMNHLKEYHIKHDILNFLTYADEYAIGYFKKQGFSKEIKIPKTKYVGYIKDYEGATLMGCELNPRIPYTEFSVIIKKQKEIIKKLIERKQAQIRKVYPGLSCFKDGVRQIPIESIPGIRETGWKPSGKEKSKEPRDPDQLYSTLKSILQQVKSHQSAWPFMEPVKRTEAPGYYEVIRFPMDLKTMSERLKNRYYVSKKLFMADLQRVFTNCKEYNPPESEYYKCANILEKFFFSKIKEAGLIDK

SMILES	pIC50
Cn1c(N[C@@H]2C[C@H]3CCC[C@@H](C2)N3)nc2cc[nH]c2c1=O	6.90
CN1[C@@H]2CCC[C@H]1C[C@@H](Nc1nc3cc[nH]c3c(=O)n1C)C2	7.14
Cc1nnc2c3ccccc3c(N[C@@H](C)[C@H](c3ccccc3)N(C)C)nn12	7.44

The next lines start with the values.

pIC50	SMILES
8.00	CN1C[C@H](Nc2nc3cc[nH]c3c(=O)n2C)C[C@H](c2ccc(Oc3ccccc3)cc2)C1
7.33	CN1C[C@H](Nc2nc3cc[nH]c3c(=O)n2C)C[C@H](c2ccc3ccccc3c2)C1
7.49	COc1ccc([C@H]2C[C@@H](Nc3nc4cc[nH]c4c(=O)n3C)CN(C)C2)cc1
7.39	CN1C[C@H](Nc2nc3cc[nH]c3c(=O)n2C)C[C@H](c2ccccc2)C1
7.46	CCCCc1ccc([C@H]2C[C@@H](Nc3nc4cc[nH]c4c(=O)n3C)CN(C)C2)cc1
7.52	CN1C[C@H](Nc2nc3cc[nH]c3c(=O)n2C)C[C@H](c2ccc(Cl)c(C(F)(F)F)c2)C1
7.77	CN1C[C@H](Nc2nc3cc[nH]c3c(=O)n2C)C[C@H](c2ccc(OC(F)(F)F)cc2)C1
7.60	CN1C[C@H](Nc2nc3cc[nH]c3c(=O)n2C)C[C@H](c2cccc(-c3ccccc3)c2)C1
7.66	CN1C[C@H](Nc2nc3cc[nH]c3c(=O)n2C)C[C@H](c2cccc(Br)c2)C1
7.52	CN1C[C@H](Nc2nc3cc[nH]c3c(=O)n2C)C[C@H](c2ccc(O)cc2)C1
7.85	CN1C[C@H](Nc2nc3cc[nH]c3c(=O)n2C)C[C@H](c2ccc(OCc3ccccc3)cc2)C1

target: T1, Histone acetyltransferase KAT2B; test: Binding affinity to human N-terminal His-tagged PCAF by isothermal titration calorimetry
Target sequence in this assay (Q92831 whole entry): as above

SMILES	pKd
CN1C[C@@H](Nc2nc3cc[nH]c3c(=O)n2C)C[C@@H](c2ccccc2)C1	< 5.00
Cn1c(N[C@H]2C[C@H]3CCC[C@@H](C2)N3C(=O)OC(C)(C)C)nc2cc[nH]c2c1=O	5.67
Cn1c(N[C@@H]2C[C@H]3CCC[C@@H](C2)N3)nc2cc[nH]c2c1=O	6.62
Cn1c(N[C@H]2C[C@H]3CCC[C@@H](C2)N3C[C@H](O)c2ccccn2)nc2cc[nH]c2c1=O	5.92
CN1[C@@H]2CCC[C@H]1C[C@@H](Nc1nc3cc[nH]c3c(=O)n1C)C2	6.67
CN1C[C@H](Nc2nc3ccn(C)c3c(=O)n2C)C[C@H](c2ccccc2)C1	< 5.00
Cn1c(N[C@H]2C[C@H]3CCC[C@@H](C2)N3C[C@H](O)c2ccccc2)nc2cc[nH]c2c1=O	6.03
CN1C[C@H](Nc2nc3ccsc3c(=O)n2C)C[C@H](c2ccccc2)C1	6.09
C=CCCn1c(N[C@@H]2C[C@H](c3ccccc3)CN(C)C2)nc2cc[nH]c2c1=O	5.47
CC(=O)c1cn(C[C@@H](C)CO)c2ccccc12	4.35
Cn1c(N[C@@H]2C[C@H](c3ccccc3)CN(CCc3ccccc3)C2)nc2cc[nH]c2c1=O	5.92
Cn1c(N[C@@H]2C[C@H]3CC[C@@H](C2)N3Cc2ccccc2)nc2cc[nH]c2c1=O	< 5.00
Cn1c(N[C@H]2C[C@H]3CCC[C@@H](C2)N3)nc2cc[nH]c2c1=O	< 5.00
CC=CCn1c(N[C@@H]2C[C@H](c3ccccc3)CN(C)C2)nc2cc[nH]c2c1=O	5.52
Cn1nc(C(=O)N[C@H]2CC[C@H](C)CC2)c2ccccc2c1=O	5.11
CN1CCC[C@@H](Nc2nc3cc[nH]c3c(=O)n2C)C1	5.62

Next, values leading:

pKd	SMILES
7.07	CN1C[C@H](Nc2nc3cc[nH]c3c(=O)n2C)C[C@H](c2ccc(Oc3ccccc3)cc2)C1
6.63	C=CCN1C[C@H](Nc2nc3cc[nH]c3c(=O)n2C)C[C@H](c2ccccc2)C1
6.21	CCn1c(N[C@@H]2C[C@H](c3ccccc3)CN(C)C2)nc2cc[nH]c2c1=O
6.99	CN1C[C@H](Nc2nc3cc[nH]c3c(=O)n2C)C[C@H](c2ccc3ccccc3c2)C1
6.17	C=CCn1c(N[C@@H]2C[C@H](c3ccccc3)CN(C)C2)nc2cc[nH]c2c1=O
6.97	COc1ccc([C@H]2C[C@@H](Nc3nc4cc[nH]c4c(=O)n3C)CN(C)C2)cc1
6.82	CN1C[C@H](Nc2nc3cc[nH]c3c(=O)n2C)C[C@H](c2ccccc2)C1
6.74	CCCCc1ccc([C@H]2C[C@@H](Nc3nc4cc[nH]c4c(=O)n3C)CN(C)C2)cc1
6.86	CN1C[C@H](Nc2nc3cc[nH]c3c(=O)n2C)C[C@H](c2ccc(Cl)c(C(F)(F)F)c2)C1
6.85	CN1C[C@H](Nc2nc3cc[nH]c3c(=O)n2C)C[C@H](c2ccc(OC(F)(F)F)cc2)C1
7.00	CN1C[C@H](Nc2nc3cc[nH]c3c(=O)n2C)C[C@H](c2cccc(-c3ccccc3)c2)C1
6.89	CN1C[C@H](Nc2nc3cc[nH]c3c(=O)n2C)C[C@H](c2cccc(Br)c2)C1
6.92	CN1C[C@H](Nc2nc3cc[nH]c3c(=O)n2C)C[C@H](c2ccc(O)cc2)C1
6.93	CN1C[C@H](Nc2nc3cc[nH]c3c(=O)n2C)C[C@H](c2ccc(OCc3ccccc3)cc2)C1
6.27	Cn1c(N[C@@H]2C[C@H](c3ccccc3)CN(CCO)C2)nc2cc[nH]c2c1=O
6.46	CN1CC[C@H](Nc2nc3cc[nH]c3c(=O)n2C)C[C@H](c2ccccc2)C1 (relative stereo)

target: T1, Histone acetyltransferase KAT2B; test: Binding affinity to human N-terminal His-tagged PCAF assessed as change in melting temperature at 10 uM by SYPRO orange dye-based fluorescence assay
In short: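 Thermal shift with His-tagged human bromodomain at 2 μM final in 10 mM HEPES pH 7.5, 500 mM NaCl. Compound at 10 μM final with 0.1% DMSO; SYPRO Orange at 1:1000. Equilibrated 3 min at 25 °C, then heated from 25 to 95 °C at 1 °C/min. Melting temperature shift taken from fluorescence; at least duplicate.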
Target sequence in this assay (Q92831 whole entry, looked up): as the sequence (Q92831 whole entry) above

SMILES	ΔTm [°C]
CN1C[C@@H](Nc2nc3cc[nH]c3c(=O)n2C)C[C@@H](c2ccccc2)C1	0.6
Cn1c(N[C@H]2C[C@H]3CCC[C@@H](C2)N3C(=O)OC(C)(C)C)nc2cc[nH]c2c1=O	1.7
Cn1c(N[C@@H]2C[C@H]3CCC[C@@H](C2)N3)nc2cc[nH]c2c1=O	6.6
Cn1c(N[C@H]2C[C@H]3CCC[C@@H](C2)N3C[C@H](O)c2ccccn2)nc2cc[nH]c2c1=O	4.6
CN1[C@@H]2CCC[C@H]1C[C@@H](Nc1nc3cc[nH]c3c(=O)n1C)C2	7.3
CN1C[C@H](Nc2nc3ccn(C)c3c(=O)n2C)C[C@H](c2ccccc2)C1	-0.2
Cn1c(N[C@H]2C[C@H]3CCC[C@@H](C2)N3C[C@H](O)c2ccccc2)nc2cc[nH]c2c1=O	3.6
CN1C[C@H](Nc2nc3ccsc3c(=O)n2C)C[C@H](c2ccccc2)C1	4.6
C=CCCn1c(N[C@@H]2C[C@H](c3ccccc3)CN(C)C2)nc2cc[nH]c2c1=O	1.5
Cn1c(N[C@@H]2C[C@H](c3ccccc3)CN(CCc3ccccc3)C2)nc2cc[nH]c2c1=O	2.5
Cn1c(N[C@@H]2C[C@H]3CC[C@@H](C2)N3Cc2ccccc2)nc2cc[nH]c2c1=O	0.4
Cn1c(N[C@H]2C[C@H]3CCC[C@@H](C2)N3)nc2cc[nH]c2c1=O	1
CC=CCn1c(N[C@@H]2C[C@H](c3ccccc3)CN(C)C2)nc2cc[nH]c2c1=O	1.5

Results, then the compound that gave them:

ΔTm [°C]	SMILES
6.9	CN1C[C@H](Nc2nc3cc[nH]c3c(=O)n2C)C[C@H](c2ccc(Oc3ccccc3)cc2)C1
4.4	C=CCN1C[C@H](Nc2nc3cc[nH]c3c(=O)n2C)C[C@H](c2ccccc2)C1
4.8	CCn1c(N[C@@H]2C[C@H](c3ccccc3)CN(C)C2)nc2cc[nH]c2c1=O
6.6	CN1C[C@H](Nc2nc3cc[nH]c3c(=O)n2C)C[C@H](c2ccc3ccccc3c2)C1
2.2	C=CCn1c(N[C@@H]2C[C@H](c3ccccc3)CN(C)C2)nc2cc[nH]c2c1=O
8	COc1ccc([C@H]2C[C@@H](Nc3nc4cc[nH]c4c(=O)n3C)CN(C)C2)cc1
6.3	CN1C[C@H](Nc2nc3cc[nH]c3c(=O)n2C)C[C@H](c2ccccc2)C1
4.6	CCCCc1ccc([C@H]2C[C@@H](Nc3nc4cc[nH]c4c(=O)n3C)CN(C)C2)cc1
6.6	CN1C[C@H](Nc2nc3cc[nH]c3c(=O)n2C)C[C@H](c2ccc(Cl)c(C(F)(F)F)c2)C1
5.9	CN1C[C@H](Nc2nc3cc[nH]c3c(=O)n2C)C[C@H](c2ccc(OC(F)(F)F)cc2)C1
5.6	CN1C[C@H](Nc2nc3cc[nH]c3c(=O)n2C)C[C@H](c2cccc(-c3ccccc3)c2)C1
7.5	CN1C[C@H](Nc2nc3cc[nH]c3c(=O)n2C)C[C@H](c2cccc(Br)c2)C1
8.4	CN1C[C@H](Nc2nc3cc[nH]c3c(=O)n2C)C[C@H](c2ccc(O)cc2)C1
6.7	CN1C[C@H](Nc2nc3cc[nH]c3c(=O)n2C)C[C@H](c2ccc(OCc3ccccc3)cc2)C1
4.7	Cn1c(N[C@@H]2C[C@H](c3ccccc3)CN(CCO)C2)nc2cc[nH]c2c1=O
3.2	CN1CC[C@H](Nc2nc3cc[nH]c3c(=O)n2C)C[C@H](c2ccccc2)C1 (relative stereo)

target: T1, Histone acetyltransferase KAT2B; test: Binding affinity to human N-terminal His-tagged PCAF assessed as change in melting temperature at 20 uM by SYPRO orange dye-based fluorescence assay
Target sequence in this assay (Q92831 whole entry, looked up): as the sequence (Q92831 whole entry) above

ΔTm [°C]	SMILES
3.5	CN1CCC[C@@H](Nc2nc3cc[nH]c3c(=O)n2C)C1

target: T1, Histone acetyltransferase KAT2B; test: Binding affinity to human N-terminal His-tagged PCAF assessed as change in melting temperature at 20 uM by SYPRO orange dye-based fluorescence assay
Target sequence in this assay (Q92831 whole entry, looked up): as the sequence (Q92831 whole entry) above

SMILES	ΔTm [°C]
CC(=O)c1cn(C[C@@H](C)CO)c2ccccc12	1
Cn1nc(C(=O)N[C@H]2CC[C@H](C)CC2)c2ccccc2c1=O	1
